Measured values published in ChEMBL document CHEMBL4049415, “Kinetin Riboside and Its ProTides Activate the Parkinson's Disease Associated PTEN-Induced Putative Kinase 1 (PINK1) Independent of Mitochondrial Depolarization” (J Med Chem, 2017).
Activity calls are given as the source filed them. The rule behind the calls is not given here.

Tests used:
[1] = biological target: Serine/threonine-protein kinase PINK1, mitochondrial (Homo sapiens) (UniProt Q9BXM7); assay: Activation of FLAG tagged PINK1 (unknown origin) expressed in Flp-In TRex HEK293 cells co-expressing wild-type Parkin assessed as Parkin Ser65 phosphorylation at 50 uM after 24 hrs in absence of CCCP by immunoblotting analysis; assay type: cell-based
Serine/threonine-protein kinase PINK1, mitochondrial (Homo sapiens), sequence (Q9BXM7 whole entry): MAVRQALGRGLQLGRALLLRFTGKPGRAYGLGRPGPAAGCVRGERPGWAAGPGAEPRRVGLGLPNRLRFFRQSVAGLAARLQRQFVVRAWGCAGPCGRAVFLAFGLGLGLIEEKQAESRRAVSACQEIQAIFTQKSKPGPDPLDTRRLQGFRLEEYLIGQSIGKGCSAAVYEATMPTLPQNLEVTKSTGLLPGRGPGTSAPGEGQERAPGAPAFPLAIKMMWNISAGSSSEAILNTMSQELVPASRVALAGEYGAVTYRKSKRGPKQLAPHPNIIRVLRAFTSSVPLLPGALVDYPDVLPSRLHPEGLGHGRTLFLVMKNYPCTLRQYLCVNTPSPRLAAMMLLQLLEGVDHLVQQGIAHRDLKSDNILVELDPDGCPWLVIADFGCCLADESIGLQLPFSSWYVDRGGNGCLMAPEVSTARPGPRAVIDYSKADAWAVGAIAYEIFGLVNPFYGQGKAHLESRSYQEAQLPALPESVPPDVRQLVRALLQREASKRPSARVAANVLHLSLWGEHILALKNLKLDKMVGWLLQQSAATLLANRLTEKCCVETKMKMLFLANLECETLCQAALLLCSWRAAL

Serum [2] = assay: Metabolic stability of compound in human serum at 5.0 mg measured at even intervals over 11 hrs by 31P-NMR spectroscopic analysis; assay type: ADME, cell-free
Method in brief: (§1)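 Serum stability: 5.0 mg in DMSO-d6 and D2O, thawed human or mouse serum added in the NMR tube. 31P NMR at 37 °C, spectra immediately, at 30 min, then at even intervals over 11 h. Controls were compound without serum, and serum without compound.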

[3] = biological target: T1, Lysosomal protective protein (Homo sapiens, UniProt P10619); assay: Drug metabolism in pH 7.4 trizma buffer assessed as cathepsin A (unknown origin)-mediated (S)-2-((((2R,3S,4R,5R)-5-(6-(furan-2-ylmethylamino)-9H-purin-9-yl)-3,4-dihydroxytetrahydrofuran-2-yl)methoxy)oxidophosphorylamino)propanoate formation at 5.0 mg measured after 2 to 12 hrs by 31P-NMR spectroscopic analysis; assay type: ADME
T1 sequence (P10619 whole entry): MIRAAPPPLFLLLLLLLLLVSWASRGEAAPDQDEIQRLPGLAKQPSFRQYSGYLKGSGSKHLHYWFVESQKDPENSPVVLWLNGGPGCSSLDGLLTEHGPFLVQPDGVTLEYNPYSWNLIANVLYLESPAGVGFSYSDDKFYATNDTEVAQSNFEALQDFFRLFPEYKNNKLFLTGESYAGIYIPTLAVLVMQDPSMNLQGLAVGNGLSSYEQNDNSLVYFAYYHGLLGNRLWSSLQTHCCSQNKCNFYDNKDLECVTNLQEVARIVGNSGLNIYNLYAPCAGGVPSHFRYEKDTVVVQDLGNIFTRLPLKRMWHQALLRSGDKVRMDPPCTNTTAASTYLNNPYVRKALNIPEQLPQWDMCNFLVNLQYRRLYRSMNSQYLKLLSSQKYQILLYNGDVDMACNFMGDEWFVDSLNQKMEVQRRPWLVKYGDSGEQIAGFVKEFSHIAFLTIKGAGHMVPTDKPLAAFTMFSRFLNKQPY

Serum [4] = assay: Metabolic stability of the compound in mouse serum at 5.0 mg measured at even intervals over 11 hrs by 31P-NMR spectroscopic analysis; assay type: ADME, cell-free; method in brief: as §1
[5] = Chemical stability of compound in pH 1 buffer at 5.0 mg measured at every 20 mins over 12 hrs by 31P-NMR spectroscopic analysis; assay type: physicochemical; details: pH 1, 12 h
Method in brief: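 Acid stability: 5 mg in methanol-d4 mixed with pH 1 buffer (equal parts 0.2 M HCl and 0.2 M KCl). 31P NMR at 37 °C, spectra every 20 min over 12 h; persistence of parent phosphorus peaks followed.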

[6] = biological target: T1, Lysosomal protective protein; assay: (§2) Stability in pH 7.4 trizma buffer assessed as cathepsin A (unknown origin)-mediated compound hydrolysis by measuring parent compound remaining at 5.0 mg measured after 12 hrs by 31P-NMR spectroscopic analysis; assay type: ADME; details: pH 7.4, 12 h
[7] = biological target: T1, Lysosomal protective protein; assay: Stability in pH 7.4 trizma buffer assessed as cathepsin A (unknown origin)-mediated compound hydrolysis at 5.0 mg measured after 15 mins by 31P-NMR spectroscopic analysis; assay type: ADME; details: pH 7.4, 0.25 h
[8] = biological target: T1, Lysosomal protective protein; assay: Prodrug activation in pH 7.4 trizma buffer assessed as cathepsin A (unknown origin)-mediated kinetin riboside monophosphate metabolite formation at 5.0 mg measured after 48 hrs by 31P-NMR spectroscopic analysis; assay type: ADME; details: pH 7.4, 48 h
[9] = biological target: Serine/threonine-protein kinase PINK1, mitochondrial (Homo sapiens) (UniProt Q9BXM7); assay: Activation of FLAG tagged PINK1 (unknown origin) expressed in Flp-In TRex HEK293 cells co-expressing wild-type Parkin assessed as Parkin Ser65 phosphorylation at 50 uM in absence of CCCP by immunoblotting analysis; assay type: cell-based; details: TDE = time-dependent effect
[10] = biological target: Serine/threonine-protein kinase PINK1, mitochondrial (Homo sapiens) (UniProt Q9BXM7); assay: Activation of FLAG tagged PINK1 (unknown origin) expressed in Flp-In TRex HEK293 cells co-expressed with Parkin S65A mutant assessed as Parkin phosphorylation at 50 uM in absence of CCCP by immunoblotting analysis; assay type: cell-based
[11] = biological target: T2, cathepsin A (lysosomal protective protein) (Homo sapiens, UniProt P10619); assay: as §2; assay type: ADME; details: cathepsin A in trizma buffer, pH 7.4, read-out: Stability
T2 sequence (P10619 whole entry): T1 sequence (P10619 whole entry)

[12] = biological target: T1, Lysosomal protective protein; assay: Drug level in pH 7.4 trizma buffer treated with phenyl(Isopropoxy-L-alaninyl) kinetin riboside phosphoramidate assessed as cathepsin A (unknown origin)-mediated metabolite formation at 5.0 mg measured after 2 to 12 hrs by 31P-NMR spectroscopic analysis; assay type: ADME
[13] = biological target: Serine/threonine-protein kinase PINK1, mitochondrial (Homo sapiens) (UniProt Q9BXM7); assay: Activation of FLAG tagged PINK1 (unknown origin) expressed in Flp-In TRex HEK293 cells co-expressed with wild-type Parkin assessed as Parkin Ser65 phosphorylation at 10 uM by immunoblotting analysis; assay type: cell-based; details: TDE = time-dependent effect

Structure (SMILES): COC(=O)[C@H](C)NP(=O)(OC[C@H]1O[C@@H](n2cnc3c(NCc4ccco4)ncnc32)[C@H](O)[C@@H]1O)Oc1ccccc1 (stereo partly drawn)
- Activity [1]: Active

Structure (SMILES): c1coc(CNc2ncnc3[nH]cnc23)c1
- Activity [1]: inactive

Structure (SMILES): CC(C)OC(=O)[C@H](C)NP(=O)(OC[C@H]1O[C@@H](n2cnc3c(NCc4ccco4)ncnc32)[C@H](O)[C@@H]1O)Oc1ccccc1 (stereo partly drawn)
- Stability (Serum [2]): Stable
- Drug metabolism [3]: Metabolite_Detected
- Activity [1]: Active
- Stability (Serum [4]): Stable
- Stability [5]: Stable
- Stability [6]: Unstable
- Stability [7]: Stable
- Drug metabolism [8]: Metabolite_Detected

Structure (SMILES): C[C@H](NP(=O)(OC[C@H]1O[C@@H](n2cnc3c(NCc4ccco4)ncnc32)[C@H](O)[C@@H]1O)Oc1ccccc1)C(=O)OCc1ccccc1 (stereo partly drawn)
- Activity [9]: Tde
- Activity [1]: Active
- Activity [10]: inactive

Structure (SMILES): OC[C@H]1O[C@@H](n2cnc3c(NCc4ccco4)ncnc32)[C@H](O)[C@@H]1O
- Activity [1]: Active

Structure (SMILES): C[C@H](NP(=O)(OC[C@H]1O[C@@H](n2cnc3c(NCc4ccco4)ncnc32)[C@H](O)[C@@H]1O)Oc1ccccc1)C(=O)OC(C)(C)C (stereo partly drawn)
- Activity [1]: inactive
- remaining at 12 h [11]: 50%

Structure (SMILES): C[C@H](NP(=O)(O)OC[C@H]1O[C@@H](n2cnc3c(NCc4ccco4)ncnc32)[C@H](O)[C@@H]1O)C(=O)O
- Drug metabolism [12]: Metabolite_Detected

Structure (SMILES): N#CC(C#N)=NNc1cccc(Cl)c1
- Activity [13]: Tde
